Results gathered from unrelated publications.
Compare with care: the assays were run in different laboratories.
BMP2K: BMP-2-inducible protein kinase (BMP2K, Homo sapiens, UniProt Q9NSY1)
murC: UDP-N-acetylmuramate--L-alanine ligase (murC, Escherichia coli K-12, UniProt P17952)
MTNR1A: Melatonin receptor type 1A (MTNR1A, Homo sapiens, UniProt P48039)
Trypanothione synthetase: Trypanothione synthetase (Trypanosoma cruzi, UniProt Q9GT49)
Grm1: Metabotropic glutamate receptor 1 (Grm1, Rattus norvegicus, UniProt P23385)

SMILES | target | test | test system | conditions | quantity | value
c1cc(CN2CCOCC2)cc(Nc2ncc(C3CC3)c(NCCc3c[nH]cn3)n2)c1 | BMP2K | enzyme activity, inhibitor, radiometric | – | 1 µM | remaining activity | 18%
O=C(Nc1ccc(C=NNS(=O)(=O)c2ccc3ccccc3c2)cc1)c1ccccc1 | murC | enzyme activity, inhibitor, absorbance | – | 100 µM | remaining activity | 97%
COc1cc(I)c2[nH]cc(CCNC(C)=O)c2c1 | MTNR1A | β-arrestin recruitment, agonist | CHO-K1 | 90 min | Emax | 95%
NS(=O)(=O)c1ccc(CNc2ccnc(Nc3cccc(NC(=O)N4CCCC4)c3)n2)cc1 | BMP2K | enzyme activity, inhibitor, radiometric | – | 1 µM | remaining activity | 80%
O=C(Nc1ccc(C=NNS(=O)(=O)c2ccc3ccccc3c2)cc1)c1cc([N+](=O)[O-])cc([N+](=O)[O-])c1 | murC | enzyme activity, inhibitor, absorbance | – | 100 µM | remaining activity | 72%
O=C(NCCCNc1nc(Nc2cccc(CN3CCOCC3)c2)ncc1C1CC1)C1CCC1 | BMP2K | enzyme activity, inhibitor, radiometric | – | 1 µM | remaining activity | 3%
COc1ccc2[nH]cc(CCNC(C)=O)c2c1I | MTNR1A | cAMP, agonist, TR-FRET | CHO-K1 | 20 min | Emax | 90%
CCN(Cc1ccccc1C(F)(F)F)C(=O)C1CCN(S(=O)(=O)c2ccc3[nH]ncc3c2)CC1 | B1 bradykinin receptor (BDKRB1, Homo sapiens, UniProt P46663) | ligand displacement, radioligand | – | 10 µM | inhibition | 8%
O=C(Nc1ccc(C=NNS(=O)(=O)c2ccc3ccccc3c2)cc1)c1ccccc1Br | murC | enzyme activity, inhibitor, absorbance | – | 100 µM | remaining activity | 41%
FC(F)(F)Oc1cccc(-c2cnc3ccc(-c4ccncc4)nn23)c1 | Serine/threonine-protein kinase SIK3 (SIK3, Homo sapiens, UniProt Q9Y2K2) | enzyme activity, inhibitor, radiometric | – | 1 µM | activity vs control | 93%
COc1cc2c(CCNC(C)=O)c[nH]c2cc1I | MTNR1A | β-arrestin recruitment, agonist | CHO-K1 | 90 min | Emax | 101%
O=C(CN1C(=O)Cc2c([nH]c3ccc(Br)cc23)-c2ccc(Cl)cc21)Nc1ccccc1 | Trypanothione synthetase | enzyme activity, inhibitor, absorbance | – | 30 µM | inhibition | 29.6%
N#Cc1ccc(COc2ccccc2C=NNS(=O)(=O)c2ccc3ccccc3c2)cc1 | murC | enzyme activity, inhibitor, absorbance | – | 100 µM | remaining activity | 36%
CCCOc1ccc(OC)c(F)c1C(=O)c1ccc(C(=O)N[C@@H]2CNC[C@H]2NC(=O)c2ccc3[nH]ncc3c2)cc1 | Rho-associated protein kinase 2 (ROCK2, Homo sapiens, UniProt O75116) | enzyme activity, inhibitor | – | 0.1 µM | remaining activity | 25%
COc1cc(NC(C)=O)c(Cl)cc1C(=O)Nc1nccs1 | Prostaglandin G/H synthase 1 (PTGS1, Homo sapiens, UniProt P23219) | enzyme activity, inhibitor | – | 10 µM | inhibition | 72%
CCc1ccc2scc(CCNC(C)=O)c2c1 | MTNR1A | cAMP, agonist, TR-FRET | CHO-K1 | 20 min | Emax | 75%
CN1CCN(CCNC(=O)CN2C(=O)Cc3c([nH]c4ccc(Br)cc34)-c3ccc(Cl)cc32)CC1 | Trypanothione synthetase | enzyme activity, inhibitor, absorbance | – | 30 µM | inhibition | 16.8%
O=C(NCCCNc1nc(Nc2cccc(NC(=O)N3CCCC3)c2)ncc1I)c1cccs1 | BMP2K | enzyme activity, inhibitor, radiometric | – | 1 µM | remaining activity | 1%
Oc1ccc(-c2nc(-c3ccncc3)c(-c3ccc(F)cc3)[nH]2)cc1 | BRWD3 (Homo sapiens, UniProt Q6RI45) | thermal stability, DSF | – | 10 µM | ΔTm | 0.66 °C

SMILES | target | test | test system | conditions | quantity | value
O=C(NCCCNc1nc(Nc2cccc(NC(=O)N3CCCC3)c2)ncc1Br)C1CCC1 | BMP2K | enzyme activity, inhibitor, radiometric | – | 1 µM | remaining activity | -1%
O=[N+]([O-])c1cccc(COc2ccccc2C=NNS(=O)(=O)c2ccc3ccccc3c2)c1 | murC | enzyme activity, inhibitor, absorbance | – | 50 µM | remaining activity | 65%
Cc1cc(NC(=O)c2cccc3cc(-c4cccc5[nH]nc(N)c45)ccc23)ccc1F | MAPK/MAK/MRK overlapping kinase (MOK, Homo sapiens, UniProt Q9UQ07) | enzyme activity, inhibitor | – | 0.1 µM | activity vs control | 95%
O=C(CN1C(=O)Cc2c([nH]c3ccc(Br)cc23)-c2ccc(Cl)cc21)NC1=NCCS1 | Trypanothione synthetase | enzyme activity, inhibitor, absorbance | – | 30 µM | inhibition | 16%
O=C(O)C(=O)Cc1ccccc1 | Macrophage migration inhibitory factor (MIF, Homo sapiens, UniProt P14174) | enzyme activity, substrate | – | – | Km | 760 µM
COc1ccc2cccc(CCNC(C)=O)c2c1 | MTNR1A | β-arrestin recruitment, agonist | CHO-K1 | 90 min | Emax | 96%
Nc1ncnc2occ(-c3ccc(NC(=O)Nc4cc(C(F)(F)F)ccc4F)cc3)c12 | Receptor-type tyrosine-protein kinase FLT3 (FLT3, Homo sapiens, UniProt P36888, ITD) | cell-free assay, inhibitor | – | 20 µM | remaining signal | 0.1%
COc1ccc2ncn(CCNC(C)=O)c2c1 | MTNR1A | GTPγS binding, agonist, radiometric | – | cell membranes | Emax | 53%
O=C(Nc1ccc(S(=O)(=O)N2CCC(Cl)CC2)cc1)c1ccc([N+](=O)[O-])o1 | MTNR1A | ligand displacement, radioligand | – | 10 µM | inhibition | 8%
O=C(Nc1ccc(N2C(=O)c3ccccc3C2=O)c(Cl)c1)c1ncccc1O | Grm1 | calcium signal, positive allosteric modulator | T-REx-293 | – | Emax | 105%
Cc1ccc(C(=O)Nc2ccc(CN3CCN(C)CC3)c(C(F)(F)F)c2)cc1C#Cc1cnc2cccnn12 | Serine/threonine-protein kinase MRCK gamma (CDC42BPG, Homo sapiens, UniProt Q6DT37) | cell-free assay | – | 23.5 nM | remaining signal | 100%
COc1cc2c(CCNC(C)=O)c(I)[nH]c2cc1[N+](=O)[O-] | MTNR1A | cAMP, agonist, TR-FRET | CHO-K1 | 20 min | Emax | 92%
NC(=O)CN1C(=O)Cc2c([nH]c3ccc(Br)cc23)-c2ccc(Cl)cc21 | Trypanothione synthetase | enzyme activity, inhibitor, absorbance | – | 30 µM | inhibition | 5.2%
CC(CCC(=O)NCC(=O)O)C1CCC2C3CCC4CC(O)CCC4(C)C3CC(O)C12C (stereo not shown) | Serine hydroxymethyltransferase, cytosolic (SHMT1, Homo sapiens, UniProt P34896) | thermal stability | – | 50 µM | ΔTm | 9.2 °C
O=C(NCCCNc1nc(Nc2cccc(NC(=O)N3CCCC3)c2)ncc1C1CC1)C1CCC1 | BMP2K | enzyme activity, inhibitor, radiometric | – | 1 µM | remaining activity | 8%
Cc1cccnc1C(=O)Nc1ccc(N2C(=O)c3cccc(Cl)c3C2=O)c(Cl)c1 | Grm1 | calcium signal, positive allosteric modulator | T-REx-293 | – | Emax | 118%
NS(=O)(=O)c1ccc(CNc2nc(Nc3cccc(NC(=O)N4CCCC4)c3)ncc2Br)cc1 | BMP2K | enzyme activity, inhibitor, radiometric | – | 1 µM | remaining activity | 1%
O=C(c1ccc(F)cc1)N(Cc1ccccc1)C1CCCCC1 | Substance-P receptor (TACR1, Homo sapiens, UniProt P25103) | cell-free assay | – | 10 µM | inhibition | 20%
